In publication PMC5148661 (ACS infectious diseases, 2016):
In brackets after ≈: the same amount, converted by molar mass. Like-named read-outs stand apart in the source and are kept apart here.

Assays:
Human HepG2 cells = assay: cytotoxicity against a human cell line; assay type: cell-based; settings: read-out: HepG2 growth inhibition EC50; 95% CI in parentheses
P. vivax field isolates = assay: ex vivo 48 h schizont maturation assay; assay type: cell-based
Outline: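 Field isolates came from patients at malaria clinics in Timika, Papua, Indonesia, and were tested in a 48 h schizont maturation assay adapted from the WHO microtest at 2% hematocrit. P. falciparum was run in RPMI 1640 with 10% AB+ human serum. P. vivax was run in McCoy's 5A with 20% AB+ human serum.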

[1] = across species; DSM265; cited from earlier work
Rabbit DHODH = Rabbit DHODH (Oryctolagus cuniculus, UniProt G1SWF3); settings: read-out: Rabbit DHODH IC50; cited from earlier work
Chain of Rabbit DHODH (G1SWF3 1-395): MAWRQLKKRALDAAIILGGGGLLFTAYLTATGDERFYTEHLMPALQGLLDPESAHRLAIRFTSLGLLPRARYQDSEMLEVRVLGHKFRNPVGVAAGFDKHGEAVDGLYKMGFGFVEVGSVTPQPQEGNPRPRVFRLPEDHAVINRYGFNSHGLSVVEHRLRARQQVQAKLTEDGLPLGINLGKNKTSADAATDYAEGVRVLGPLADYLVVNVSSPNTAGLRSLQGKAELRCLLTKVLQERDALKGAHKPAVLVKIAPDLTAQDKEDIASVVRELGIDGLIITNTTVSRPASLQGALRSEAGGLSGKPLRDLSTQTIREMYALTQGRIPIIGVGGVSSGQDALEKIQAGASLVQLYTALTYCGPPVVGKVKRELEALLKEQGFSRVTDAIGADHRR

[2] = DSM265; cited from earlier work
P. cynomolgi DHODH = P. cynomolgi DHODH (Plasmodium cynomolgi, UniProt K6UE05); settings: read-out: P. cynomolgi DHODH IC50; cited from earlier work
Chain of P. cynomolgi DHODH (K6UE05 1-385): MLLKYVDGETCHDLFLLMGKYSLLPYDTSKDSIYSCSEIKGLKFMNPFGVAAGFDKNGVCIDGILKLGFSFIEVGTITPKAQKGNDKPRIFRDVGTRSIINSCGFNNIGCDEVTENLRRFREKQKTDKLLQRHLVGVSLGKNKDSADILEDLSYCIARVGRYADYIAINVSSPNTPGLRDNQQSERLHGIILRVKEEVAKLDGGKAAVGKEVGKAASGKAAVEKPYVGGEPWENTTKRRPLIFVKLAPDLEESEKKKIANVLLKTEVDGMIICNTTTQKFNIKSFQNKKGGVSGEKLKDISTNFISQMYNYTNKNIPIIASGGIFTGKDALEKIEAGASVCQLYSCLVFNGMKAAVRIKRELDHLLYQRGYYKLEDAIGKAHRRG

[3] = system: P. falciparum 3D7A parasites; settings: DSM265, cited from earlier work
[4] = dogs; DSM265; cited from earlier work
[5] = kinetic solubility in pH 6.5 buffer; assay type: physicochemical; settings: aqueous buffer pH 6.5, pH 6.5
Minipig DHODH = Minipig DHODH (Sus scrofa, UniProt F1S3B0); settings: read-out: Minipig DHODH IC50; cited from earlier work
Chain of Minipig DHODH (F1S3B0 1-395): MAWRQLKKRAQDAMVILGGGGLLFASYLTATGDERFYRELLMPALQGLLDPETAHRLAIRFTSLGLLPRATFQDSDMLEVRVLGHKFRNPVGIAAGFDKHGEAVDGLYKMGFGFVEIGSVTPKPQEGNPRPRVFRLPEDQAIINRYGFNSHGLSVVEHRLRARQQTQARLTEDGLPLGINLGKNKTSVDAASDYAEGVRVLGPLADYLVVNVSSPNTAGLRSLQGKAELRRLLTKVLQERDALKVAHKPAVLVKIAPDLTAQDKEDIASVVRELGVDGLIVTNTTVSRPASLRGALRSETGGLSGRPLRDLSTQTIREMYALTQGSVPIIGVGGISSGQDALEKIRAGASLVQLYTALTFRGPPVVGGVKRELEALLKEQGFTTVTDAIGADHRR

P. falciparum 3D7 = settings: cited from earlier work

| SMILES | EC50 (Human HepG2 cells) | sensitivity of P. vivax versus P. falciparum field isolates (P. vivax field isolates) | oral bioavailability [1] | IC50 (Rabbit DHODH) | predicted human half-life [2] | IC50 (P. cynomolgi DHODH) | EC50 ([3]; read-out: EC50, 48 h growth assay (PRR), P. falciparum 3D7, 48 h) | EC50 ([3]; read-out: unbound EC50, P. falciparum 3D7 48 h growth assay (PRR)) | systemic plasma clearance [4] | unbound intrinsic clearance [4] | solubility kinetic [5] | IC50 (Minipig DHODH) | EC50 (P. falciparum 3D7; read-out: Pf3D7 EC50, whole cell P. falciparum 3D7, albumax media, 72 h) | EC50 (P. falciparum 3D7; read-out: unbound EC50, P. falciparum 3D7 in vitro 72 h growth assay, DSM265) |
| --- | --- | --- | --- | --- | --- | --- | --- | --- | --- | --- | --- | --- | --- | --- |
| O=C(O)c1[nH]c(=O)[nH]c(=O)c1F [5-fluoroorotate, reference compound] | 0.77 µM | – | – | – | – | – | – | – | – | – | – | – | – | – |
| Cc1cc(Nc2ccc(S(F)(F)(F)(F)F)cc2)n2nc(C(C)(F)F)nc2n1 [DSM265] | – | 5 fold | 20-70% | > 100 µM | 100 h | 0.012 µM | 0.011 µM | 0.0019 µM | 1.2 mL/min/kg | 183 mL/min/kg | 12.5 µg/mL (≈ 30.1 µM) | ~100 µM | 0.0043 µM | 0.00073 µM |
